The test system of series [1] is P388. The series can be described thus: Antitumor activity against mouse P388 cells allografted in BDF1 hybrid mouse assessed as increase of host life span at 200 ug/kg qd for 4 days. It is filed as functional. The following applies: P388, 96 h. The method in brief: (§1)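 P388 leukemia, 10⁶ cells, implanted ip in male BDF₁ mice, seven per group. Compounds given in saline once daily on four successive days starting 1 day after implantation (qd 1-4).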

Series [2] is described as follows: Cytotoxicity against human CCRF-CEM cells. The settings on record: read-out: ID50 (the source's name). It is filed as cell-based. The method in brief: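 In vitro growth-inhibition assay on human lymphoblastic leukemia CCRF-CEM cells grown in suspension culture. The values are relative cytotoxicity.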
The subject of series [3] is P388. The series can be described thus: Antitumor activity against mouse P388 cells allografted in BDF1 hybrid mouse assessed as increase of host life span at 225 ug/kg qd for 4 days. In kind it is functional. The following applies: P388, 96 h. A digest of the protocol:
as §1

For series [4], the system named is P388. Kind of series: Antitumor activity against mouse P388 cells allografted in BDF1 hybrid mouse assessed as increase of host life span at 150 ug/kg qd for 4 days. It is filed as functional. The settings on record: P388, 96 h. A digest of the protocol:
as §1

In series [5] the test system is P388. The series can be described thus: Antitumor activity against mouse P388 cells allografted in BDF1 hybrid mouse assessed as increase of host life span at 500 ug/kg qd for 4 days. In kind it is functional. The following applies: P388, 96 h. The method in brief: as §1
The subject of series [6] is P388. The series can be described thus: Antitumor activity against mouse P388 cells allografted in BDF1 hybrid mouse assessed as increase of host life span at 800 ug/kg qd for 4 days. The following applies: P388, 96 h. In kind it is functional. The method in brief: as §1
In series [7] the test system is P388. The series can be described thus: Antitumor activity against mouse P388 cells allografted in BDF1 hybrid mouse assessed as increase of host life span at 75 ug/kg qd for 4 days. In kind it is functional. The following applies: P388, 96 h. The method in brief: as §1
In series [8] the test system is P388. Kind of series: Antitumor activity against mouse P388 cells allografted in BDF1 hybrid mouse assessed as increase of host life span at 1500 ug/kg qd for 4 days. In kind it is functional. The settings on record: P388, 96 h. The method in brief:
as §1

Series [9] has as its system P388. Kind of series: Antitumor activity against mouse P388 cells allografted in BDF1 hybrid mouse assessed as increase of host life span at 450 ug/kg qd for 4 days. In kind it is functional. The settings on record: P388, 96 h. The method in brief:
as §1

Among the data in ChEMBL document CHEMBL3244394, “N7-Substituted 7-aminoactinomycin D analogues. Synthesis and biological properties” (J Med Chem, 1978) are ILS and CC50 values, retold here.

Converted amounts (≈) assume the structure as drawn. *1 amine or outer side, *2 acyl side, *3 side chain or, on linkers, in order; H or OH if unused. Where a SMILES comes first, the peptide text is derived from it. Bridges are numbered along the chain shown (N, C = ends). Roman numbers before positions name the chains, in order. [ ]: non-standard residue; d: D form. Actinocin(9to1) = Cc1c2oc3c(C)ccc(C(=O)[*:1])c3nc-2c(C(=O)[*:2])c(N)c1=O; NMeV = CN[C@H](C(=O)O)C(C)C; Sar = CNCC(=O)O

As for `Cc1c2oc3c(C)c(NCc4ccco4)cc(C(=O)N[C@@H]4C(=O)N[C@H](C(C)C)C(=O)N5CCC[C@H]5C(=O)N(C)CC(=O)N(C)[C@@H](C(C)C)C(=O)O[C@@H]4C)c3nc-2c(C(=O)N[C@@H]2C(=O)N[C@H](C(C)C)C(=O)N3CCC[C@H]3C(=O)N(C)CC(=O)N(C)[C@@H](C(C)C)C(=O)O[C@@H]2C)c(N)c1=O`, the ILS (usually the gain in survival time of treated over control animals, in per cent) at 0.2 mg/kg in the series on P388 [1] was 90%. Moreover, in series [2], the CC50 is 0.26 µg/mL (≈ 0.193 µM).
As to `Cc1c2oc3c(C)c(NCc4cccc(Oc5ccccc5)c4)cc(C(=O)N[C@@H]4C(=O)N[C@H](C(C)C)C(=O)N5CCC[C@H]5C(=O)N(C)CC(=O)N(C)[C@@H](C(C)C)C(=O)O[C@@H]4C)c3nc-2c(C(=O)N[C@@H]2C(=O)N[C@H](C(C)C)C(=O)N3CCC[C@H]3C(=O)N(C)CC(=O)N(C)[C@@H](C(C)C)C(=O)O[C@@H]2C)c(N)c1=O`, the ILS at 0.225 mg/kg with P388 [3] turned out to be 130%. For the same molecule, the CC50 in series [2] stood at 0.28 µg/mL (≈ 0.193 µM).
With `Cc1c2oc3c(C)c(N)cc(C(=O)N[C@@H]4C(=O)N[C@H](C(C)C)C(=O)N5CCC[C@H]5C(=O)N(C)CC(=O)N(C)[C@@H](C(C)C)C(=O)O[C@@H]4C)c3nc-2c(C(=O)N[C@@H]2C(=O)N[C@H](C(C)C)C(=O)N3CCC[C@H]3C(=O)N(C)CC(=O)N(C)[C@@H](C(C)C)C(=O)O[C@@H]2C)c(N)c1=O`, the ILS at 0.15 mg/kg in the series on P388 [4] is 164%. For the same molecule, the CC50 in [2] is 0.085 µg/mL (≈ 0.0669 µM).
In the case of `Cc1c2oc3c(C)c(NCc4ccc(C(=O)O)cc4)cc(C(=O)N[C@@H]4C(=O)N[C@H](C(C)C)C(=O)N5CCC[C@H]5C(=O)N(C)CC(=O)N(C)[C@@H](C(C)C)C(=O)O[C@@H]4C)c3nc-2c(C(=O)N[C@@H]2C(=O)N[C@H](C(C)C)C(=O)N3CCC[C@H]3C(=O)N(C)CC(=O)N(C)[C@@H](C(C)C)C(=O)O[C@@H]2C)c(N)c1=O`, in the series on P388 [5], the ILS at 0.5 mg/kg is 123%. Also, in series [2], the CC50 turned out to be 0.26 µg/mL (≈ 0.185 µM).
Turning to `Cc1c2oc3c(C)c(NCc4ccccc4)cc(C(=O)N[C@@H]4C(=O)N[C@H](C(C)C)C(=O)N5CCC[C@H]5C(=O)N(C)CC(=O)N(C)[C@@H](C(C)C)C(=O)O[C@@H]4C)c3nc-2c(C(=O)N[C@@H]2C(=O)N[C@H](C(C)C)C(=O)N3CCC[C@H]3C(=O)N(C)CC(=O)N(C)[C@@H](C(C)C)C(=O)O[C@@H]2C)c(N)c1=O`, in the series with P388 [6], the ILS at 0.8 mg/kg came out at 108%. Moreover, the CC50 in series [2] was found to be 0.25 µg/mL (≈ 0.184 µM).
Consider `Cc1c2oc3c(C)ccc(C(=O)N[C@@H]4C(=O)N[C@H](C(C)C)C(=O)N5CCC[C@H]5C(=O)N(C)CC(=O)N(C)[C@@H](C(C)C)C(=O)O[C@@H]4C)c3nc-2c(C(=O)N[C@@H]2C(=O)N[C@H](C(C)C)C(=O)N3CCC[C@H]3C(=O)N(C)CC(=O)N(C)[C@@H](C(C)C)C(=O)O[C@@H]2C)c(N)c1=O` [DACTINOMYCIN] (I: T[dV]P[Sar][NMeV] / II: T[dV]P[Sar][NMeV]; ester I:1-I:C, II:1-II:C; linker I:N-II:N via Actinocin(9to1)), for which the CC50 in series [2] is 0.01 µg/mL (≈ 0.00797 µM). Besides, in the series with P388 [7], the ILS at 0.075 mg/kg was determined as 122%.
In the case of `CCCCCCCCNc1cc(C(=O)N[C@@H]2C(=O)N[C@H](C(C)C)C(=O)N3CCC[C@H]3C(=O)N(C)CC(=O)N(C)[C@@H](C(C)C)C(=O)O[C@@H]2C)c2nc3c(C(=O)N[C@@H]4C(=O)N[C@H](C(C)C)C(=O)N5CCC[C@H]5C(=O)N(C)CC(=O)N(C)[C@@H](C(C)C)C(=O)O[C@@H]4C)c(N)c(=O)c(C)c-3oc2c1C`, the ILS at 1.5 mg/kg in the series with P388 [8] was found to be 73%. In addition, in [2], the CC50 was found to be 0.27 µg/mL (≈ 0.195 µM).
As for `Cc1c2oc3c(C)c(NCc4ccc(Cl)c(Cl)c4)cc(C(=O)N[C@@H]4C(=O)N[C@H](C(C)C)C(=O)N5CCC[C@H]5C(=O)N(C)CC(=O)N(C)[C@@H](C(C)C)C(=O)O[C@@H]4C)c3nc-2c(C(=O)N[C@@H]2C(=O)N[C@H](C(C)C)C(=O)N3CCC[C@H]3C(=O)N(C)CC(=O)N(C)[C@@H](C(C)C)C(=O)O[C@@H]2C)c(N)c1=O`, the increase in life span (ILS) at 0.5 mg/kg in the series on P388 [5] was determined as 192%. For the same molecule, in [2], the CC50 stood at 0.22 µg/mL (≈ 0.154 µM).
On to `Cc1c2oc3c(C)c(NCc4ccccn4)cc(C(=O)N[C@@H]4C(=O)N[C@H](C(C)C)C(=O)N5CCC[C@H]5C(=O)N(C)CC(=O)N(C)[C@@H](C(C)C)C(=O)O[C@@H]4C)c3nc-2c(C(=O)N[C@@H]2C(=O)N[C@H](C(C)C)C(=O)N3CCC[C@H]3C(=O)N(C)CC(=O)N(C)[C@@H](C(C)C)C(=O)O[C@@H]2C)c(N)c1=O`, for which, in the series on P388 [9], the ILS at 0.45 mg/kg was determined as 145%. Moreover, in series [2], the CC50 was 0.26 µg/mL (≈ 0.191 µM).
On to `Cc1c2oc3c(C)c(NCc4ccc[nH]4)cc(C(=O)N[C@@H]4C(=O)N[C@H](C(C)C)C(=O)N5CCC[C@H]5C(=O)N(C)CC(=O)N(C)[C@@H](C(C)C)C(=O)O[C@@H]4C)c3nc-2c(C(=O)N[C@@H]2C(=O)N[C@H](C(C)C)C(=O)N3CCC[C@H]3C(=O)N(C)CC(=O)N(C)[C@@H](C(C)C)C(=O)O[C@@H]2C)c(N)c1=O`, for which the increase in lifespan (ILS) at 0.2 mg/kg in the series on P388 [1] was 90%. In addition, the CC50 in series [2] was 0.26 µg/mL (≈ 0.193 µM).
With `Cc1c2oc3c(C)c(NCc4ccc(C(F)(F)F)cc4)cc(C(=O)N[C@@H]4C(=O)N[C@H](C(C)C)C(=O)N5CCC[C@H]5C(=O)N(C)CC(=O)N(C)[C@@H](C(C)C)C(=O)O[C@@H]4C)c3nc-2c(C(=O)N[C@@H]2C(=O)N[C@H](C(C)C)C(=O)N3CCC[C@H]3C(=O)N(C)CC(=O)N(C)[C@@H](C(C)C)C(=O)O[C@@H]2C)c(N)c1=O`, the ILS at 0.5 mg/kg with P388 [5] was 100%. Besides, the CC50 in series [2] came out at 0.26 µg/mL (≈ 0.182 µM).
